Assays:
Format in all cases: functional, Diaphragm
[1] = Antidiabetic activity in rat hemidiaphragm assessed as glucose uptake at 2 mg after 45 mins in presence of insulin
In short: (§1)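 Isolated rat hemi-diaphragm in Tyrode, test agent at 1 mg or 2 mg with or without insulin; 45 min incubation at 21 °C, shaking at 60 cycles/min. Medium glucose measured by GOD/POD enzymatic method; uptake expressed as mg/dl/45 min. Run in triplicate, mean ± SEM; groups compared by one-way ANOVA with Dunnett's post-test.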

[2] = Antidiabetic activity in rat hemidiaphragm assessed as glucose uptake at 1 mg after 45 mins in presence of insulin; in short: as §1
[3] = Antidiabetic activity in rat hemidiaphragm assessed as glucose uptake at 1 mg after 45 mins in absence of insulin; in short: as §1
[4] = Antidiabetic activity in rat hemidiaphragm assessed as glucose uptake at 2 mg after 45 mins in absence of insulin; in short: as §1

| SMILES | Activity [1] [mg/dL] | Activity [2] [mg/dL] | Activity [3] [mg/dL] | Activity [4] [mg/dL] |
| --- | --- | --- | --- | --- |
| O=C(CN1C(=O)S/C(=C\c2ccc(Cl)cc2)C1=O)Nc1ccccc1 | 36.66 | 36.03 | 16.83 | 16.9 |
| O=C(CN1C(=O)S/C(=C\c2ccccc2Cl)C1=O)Nc1ccccc1 | 27.16 | 26.03 | 13.81 | 14.03 |
| O=C(CN1C(=O)S/C(=C\c2cccc(Cl)c2)C1=O)Nc1ccccc1 | 40.5 | 39 | 17.83 | 17.63 |
| CCOC(=O)CNC(=O)CN1C(=O)S/C(=C\c2ccc(OC)cc2)C1=O | 43.07 | 41.5 | 18.28 | 18.79 |
| O=C(COc1ccc(/C=C2\SC(=O)NC2=O)cc1)Nc1ccccc1 | 42.69 | 41.16 | 18.46 | 18.5 |
| O=C(COc1ccc(/C=C2\SC(=S)NC2=O)cc1)Nc1ccccc1 | 35.33 | 34.66 | 16.16 | 16.33 |
| CCc1cccc(CC)c1NC(=O)COc1ccc(/C=C2\SC(=S)NC2=O)cc1 | 28.5 | 28.83 | 14.5 | 15.66 |
| CCc1cccc(CC)c1NC(=O)COc1ccc(/C=C2\SC(=O)NC2=O)cc1 | 29.8 | 29 | 15.82 | 15 |
| COc1ccc(NC(=O)COc2ccc(/C=C3\SC(=O)NC3=O)cc2)cc1 | 35.66 | 34.16 | 16.66 | 16.83 |
| COc1ccc(NC(=O)COc2ccc(/C=C3\SC(=S)NC3=O)cc2)cc1 | 37.09 | 35 | 16.91 | 17.01 |
| Cc1ccc(NC(=O)COc2ccc(/C=C3\SC(=O)NC3=O)cc2)cc1 | 33.5 | 33.83 | 16 | 16.16 |
| Cc1ccc(NC(=O)COc2ccc(/C=C3\SC(=S)NC3=O)cc2)cc1 | 34.16 | 33.79 | 15.33 | 16.56 |
| COc1ccc(/C=C2\SC(=O)N(CC(=O)Nc3ccccc3)C2=O)cc1 | 43.9 | 42.16 | 18.71 | 19.66 |
| O=C(CN1C(=O)S/C(=C\c2ccc(Cl)cc2Cl)C1=O)Nc1ccccc1 | 42.44 | 41.93 | 18.33 | 18.5 |
| O=C(CN1C(=O)S/C(=C\c2ccccc2O)C1=O)Nc1ccccc1 | 42.26 | 41.85 | 18 | 18.33 |
| O=C(CN1C(=O)S/C(=C\C=C\c2ccccc2)C1=O)Nc1ccccc1 | 36.66 | 36.16 | 15 | 16.16 |
| O=C(CN1C(=O)S/C(=C\c2ccccc2)C1=O)Nc1ccccc1 | 39 | 38.3 | 17.72 | 18 |
| O=C(CN1C(=O)S/C(=C\c2ccco2)C1=O)Nc1ccccc1 | 32.29 | 32.16 | 15.66 | 15.86 |
| COc1cc(/C=C2\SC(=O)N(CC(=O)Nc3ccccc3)C2=O)ccc1O | 30.83 | 28.5 | 15.5 | 16.96 |
| CN(CCOc1ccc(CC2SC(=O)NC2=O)cc1)c1ccccn1 (stereo not given) [ROSIGLITAZONE] | 50.33 | 48.34 | 19 | 20.36 |

— ChEMBL document CHEMBL1687879, “Synthesis, glucose uptake activity and structure-activity relationships of some novel glitazones incorporated with glycine, aromatic and alicyclic amine moieties via two carbon acyl linker” (2011)
